# MrgX1 antag: antagonists of human MrgX1 receptor | MRGX1-HEK293 calcium flux, Fluo-4, BAM8-22 antagonism; active compounds read low | hit rate 1.3% among 310,000 | Q96LB2 | B-score at 10 µM;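 active = calcium-response B-score plate-corrected more than 3 library SD below zero, starting fluorescence within 5 deviations, no agonist response on first addition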;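 note: peak minus trough fluorescence over baseline after final BAM8-22 challenge near maximal dose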
# Target sequence (Q96LB2 whole entry, looked up): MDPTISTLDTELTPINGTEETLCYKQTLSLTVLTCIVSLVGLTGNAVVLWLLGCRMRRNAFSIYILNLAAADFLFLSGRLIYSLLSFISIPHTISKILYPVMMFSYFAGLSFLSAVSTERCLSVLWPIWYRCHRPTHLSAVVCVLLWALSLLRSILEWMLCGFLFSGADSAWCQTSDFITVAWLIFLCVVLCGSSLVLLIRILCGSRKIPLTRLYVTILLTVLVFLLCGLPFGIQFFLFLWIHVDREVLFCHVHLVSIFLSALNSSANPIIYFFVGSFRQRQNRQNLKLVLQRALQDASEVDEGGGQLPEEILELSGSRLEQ
# RGS4 inh: human RGS4 inhibition; B-score at 10 µM; HEK293 M3R/RGS4 inducible, Fluo-4 calcium flux; active compounds read high; triggered by carbachol at its EC20; hit rate 0.45% among 310,000; P49798;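 active = B-score, a plate-corrected calcium signal, over three deviations above library mean, with baseline fluorescence within five deviations of library mean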;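 note: RGS4 expression induced by doxycycline in cells with stable M3 receptor; B-score is computed from the integrated fluorescence ratio over baseline after carbachol; higher B-score means a larger calcium signal and so more RGS4 inhibition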
# Target sequence (P49798 whole entry, looked up): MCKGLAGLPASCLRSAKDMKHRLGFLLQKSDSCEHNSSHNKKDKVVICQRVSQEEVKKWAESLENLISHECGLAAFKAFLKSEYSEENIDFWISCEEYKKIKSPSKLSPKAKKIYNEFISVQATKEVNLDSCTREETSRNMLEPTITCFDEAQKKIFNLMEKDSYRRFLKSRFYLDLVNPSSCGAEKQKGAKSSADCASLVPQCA
# RGS4 act: RGS4 potentiation or activation. B-score at 10 µM. hit rate 0.92% among 310,000. HEK293 M3R/inducible RGS4, carbachol calcium flux Fluo4; active compounds read low;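 active = B-score of the integrated calcium signal more than 4 SD below the library mean, with starting fluorescence not abnormally high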;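 note: negative B-score means reduced calcium response which marks RGS4 activation or potentiation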
#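 Detection: kinetic calcium fluorescence imaging with Fluo4-AM dye, 2 µM / Material: HEK293 cells with stable M3R and inducible RGS4 / Schedule: recording 10 s baseline at 1 Hz, 100 s post-agonist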
# MrgX1 ag: human MrgX1 receptor agonism, primary screen; B-score at 10 µM; hit rate 0.44% among 310,000; MrgX1-HEK293 cells, Fluo-4 calcium fluorescence, agonist mode; active compounds read high; Q96LB2;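 active = calcium response B-score plate-corrected fluorescence ratio at least 3 library SD, with starting fluorescence B-score inside 5 SD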
#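 Material: HEK293 cells stably expressing human MrgX1 receptor | Quantity: 15,000 cells per well | Times: Cells plated overnight, dye loaded 0.5 h 37 °C, 0.5 h room temperature | Measured by: Kinetic Fluo-4 NW fluorescence of intracellular calcium | Control set: Positive and negative controls per plate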
# MrgX1 PAM: allosterically activates human MrgX1 receptor signaling. Q96LB2. MrgX1-HEK293, Fluo-4 calcium flux, FDSS; active compounds read high. B-score at 10 µM. hit rate 0.63% among 310,000. AID 588675;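 active = plate-corrected calcium response at least 3 library SD above typical, normal starting fluorescence, not activating the receptor alone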;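 note: compound read alongside a low EC10 to EC30 dose of BAM8-22 agonist; peak minus trough fluorescence over baseline measured at the second addition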
# RGS4 act valid: RGS4 activation, validation assay; hit rate 89% among 1,100; HEK293 M3R/RGS4 inducible, carbachol calcium flux Fluo4; AID 602282; shares compounds with RGS4 act; inhibition, % at 10 µM;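 active = inhibition above 3 SD of the buffer control wells, cut at about 41% in these data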;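 note: signal is the integrated peak-minus-minimum Fluo4 fluorescence over baseline ratio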
# RGS4 act ctr: RGS4 activator counter-screen hit in non-induced cells | shares compounds with RGS4 act | HEK293 M3R non-induced RGS4, Fluo4 calcium flux; after carbachol challenge at its EC90 | inhibition, % at 10 µM | hit rate 82% among 1,100 | AID 602283;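 active = inhibition exceeding 3 SD of buffer-only control wells, cut at about 26% in these data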;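 note: percent drop in integrated peak-minus-baseline over baseline Fluo4 ratio after carbachol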
# MrgX1 PAM conf: confirmation of human MrgX1 receptor positive allosteric modulators; activation (ratio percentage), % at 10 µM; shares compounds with MrgX1 PAM; hit rate 13% among 1,200; MrgX1-HEK293, Fluo-4 calcium fluorescence, FDSS;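 active = ratio at least 3 SD above the weak peptide control, stable starting fluorescence, no direct agonism earlier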;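 note: compound followed by low BAM8-22 agonist challenge near EC20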
# HEK293 Ca flux: activity in parental HEK293 cells lacking MrgX1 | Fluo-4 calcium fluorescence, FDSS | AID 624111 | hit rate 2% among 4,000 | shares compounds with MrgX1 antag | fluorescence ratio F(max-min)/F0 at 10 µM;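 active = duplicate-averaged calcium fluorescence ratio at least three times the standard deviation of buffer wells, a nonspecific response in parental cells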
# HEK293 Ca counter: activity in parental HEK293 cells without MrgX1; shares compounds with MrgX1 antag; parental HEK293 calcium flux, Fluo-4 fluorescence ratio; active compounds read high; fluorescence ratio F(max-min)/F0 at 10 µM; hit rate 0.4% among 4,000; AID 624114;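 active = calcium fluorescence ratio, averaged over duplicates, at least 3 SD of the buffer-well ratio, meaning a nonspecific response in receptor-free cells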;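 note: untransfected parental HEK293 lacking MrgX1 used as counterscreen for MrgX1 allosteric activators; fluorescence change taken during the second addition on a kinetic imager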
# HEK293 Ca cntr2: MrgX1 activator counter-screen hit in parental HEK293 cells. shares compounds with MrgX1 antag. Fluo-4 calcium fluorescence (FDSS); active compounds read high. fluorescence ratio F(max-min)/F0 at 10 µM. hit rate 8.7% among 4,000. AID 624115;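 active = calcium fluorescence ratio at least three times the spread of buffer wells, meaning a non-specific response in parental cells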
# * = called active by the depositor; i = inactive; nt = not tested or not shown. A selection: hits, their analogues and other compounds. The true share with any hit is near 3.5%.
SMILES,MrgX1 antag,RGS4 inh,RGS4 act,MrgX1 ag,MrgX1 PAM,RGS4 act valid,RGS4 act ctr,others
CN1/C(=C/C=C(C#N)C#N)C(C)(C)c2ccccc21,i,i,-7.8*,i,i,88*,82*,
Cc1cc(C(=O)Nc2ccccc2Cl)c2ccccc2n1,i,i,i,i,i,nt,nt,
COc1ccc(S(=O)(=O)Nc2cccc(F)c2)cc1C,i,i,i,i,i,nt,nt,
O=[N+]([O-])c1cccc(-c2cn3nc(-c4ccccc4)c(-c4ccccc4)nc3n2)c1,i,i,i,i,i,nt,nt,
COc1ccc2nc3c(cc2c1)c(NC(=O)c1cccs1)nn3CC(C)C,i,i,-8.5*,i,i,86*,61*,
COc1cc(-c2cc(=O)c3c(O)c(OC)c(OC)cc3o2)cc(OC)c1O,i,i,-8.3*,i,i,0,0,
O=C(NC(=S)Nc1ccccc1N1CCN(C(=O)c2ccccc2)CC1)c1ccccc1F,i,i,-8*,i,i,68*,0,
CN=c1scc(C)n1/N=C/c1ccc(O)c(O)c1O,i,i,i,i,i,nt,nt,
CC1=NNC(=O)/C1=C\c1cn(-c2ccccc2)nc1-c1ccccc1,i,i,-11*,i,i,70*,34*,
Cc1ccc(/C=C/C(O)=C2/C(=O)N(C)C3(C)CC2c2ccccc2O3)cc1 (configuration not stated),i,i,-8*,i,i,73*,84*,
Cc1csc(NC(=O)c2c(O)c3c(n(CC(C)C)c2=O)CCCC3)n1,i,i,-8.9*,i,i,57*,0,
C=CCn1c(SCc2csc(C)n2)nc2sc3c(c2c1=O)CCC(C)C3 (configuration not stated),i,i,i,i,i,nt,nt,
COc1cc(Cl)c(CN2CCCC(CO)(Cc3ccccc3F)C2)cc1OC (configuration not stated),i,i,i,i,i,nt,nt,
CCN(CC)CCC#CC1(O)c2ccccc2-c2ccccc21,i,i,i,i,i,nt,nt,
C=CCn1c2ccccc2c2nnc(SCC(N)=O)nc21,i,i,i,i,i,nt,nt,
c1ccc(Nc2ncnc3sc4c(c23)CCC4)cc1,i,i,i,i,i,nt,nt,
OC(CCN1CCOCC1)(c1ccc(Cl)cc1)C1CCCCC1 (configuration not stated),i,i,-9.8*,i,6.8*,93*,94*,MrgX1 PAM conf=i;HEK293 Ca flux=i;HEK293 Ca counter=i;HEK293 Ca cntr2=i
CC1CCC(C(C)C)C(OC(=O)C[n+]2cc(-c3ccc(Cl)cc3)n3c2CCCCC3)C1 (configuration not stated),i,i,-11*,i,i,94*,94*,
Cc1cccc(Nc2nnc(SCC(=O)NC(=O)Nc3ccc4c(c3)OCCO4)s2)c1,i,i,i,i,i,nt,nt,
COc1cccc(N2CCN(Cc3nc4scc(-c5ccccc5)c4c(=O)[nH]3)CC2)c1,i,i,i,i,i,nt,nt,
CC(C)N(C(=S)NCc1ccccc1)c1ccccc1,i,i,i,i,i,nt,nt,
Cc1occc1-c1nnc(SCC(=O)Nc2ccccc2)n1CCc1ccccc1,i,i,i,i,i,nt,nt,
C=CCn1c(Cc2c[nH]c3ccccc23)n[nH]c1=S,i,i,i,i,i,nt,nt,
Cc1cc(C)c2[nH]c(C)c(CN3CCCCCC3)c(=O)c2c1,i,i,-11*,i,i,42*,84*,
Cn1nc(C(F)(F)F)c2cc(NC(=O)OCc3ccc(F)cc3)sc21,i,i,-7.9*,i,i,74*,84*,
SMILES,MrgX1 antag,RGS4 inh,RGS4 act,MrgX1 ag,MrgX1 PAM,RGS4 act valid,RGS4 act ctr,others
CCOC(=O)CSc1nnc(CNc2ccc(Cl)cc2)n1-c1ccccc1,i,i,i,i,i,nt,nt,
CCN(CC)S(=O)(=O)c1ccc(N2CCc3ccccc3C2)nc1,i,i,-10*,i,i,60*,84*,
CN(C)CCC(=O)N1c2ccccc2Sc2ccc(Cl)cc21,i,i,-14*,i,i,94*,98*,
O=C(c1cccn2c(=O)c3cc(Cl)ccc3nc12)N1CCOCC1,i,i,i,i,i,nt,nt,
OCc1ccnc(Cl)c1,i,i,i,i,i,nt,nt,
S=c1[nH]nc(-c2ccccc2Cl)n1/N=C/C=C/c1ccco1,i,i,-8.2*,i,i,94*,89*,
COC(=O)NC(=S)Nc1ccc(Oc2ccc(Cl)cc2Cl)c(Cl)c1,i,i,-7.8*,i,i,92*,70*,
Cc1ccccc1Cn1c(C(=O)OC(C)C)cc2c1ccn2C,i,i,-8*,i,i,90*,50*,
COC(=O)C1=NNC2C(=O)N(c3ccc(C)cc3)C(=O)C12 (configuration not stated),i,i,i,i,i,nt,nt,
COc1cccc2c1C(=O)O/C2=C/c1ccc2c(c1)OCO2,i,i,i,i,i,nt,nt,
